{
  "source": "ChEMBL document CHEMBL5032510",
  "about": "“Identification of Novel Fused Heteroaromatics-Based MALT1 Inhibitors by High-Throughput Screening to Treat B Cell Lymphoma” (J Med Chem, 2021)",
  "key": {"[1]": {"test": "Clearance in CD-1 mouse at 1 mg/kg, iv by LC-MS/MS analysis", "assay_type": "ADME, organism-based", "settings": "in vivo", "outline": "(§1)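 Compound formulated in 5% DMSO + 5% Tween-80 in 90% saline and given to male ICR (CD-1) mice (n = 9) at 10 mg/kg po, 1 mg/kg ip or 1 mg/kg iv. Blood was drawn via the jugular vein at set time points and held on ice. Plasma was separated by centrifugation and stored at −80 °C before PK parameters were derived.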"}, "[2]": {"test": "Induction of apoptosis in human HBL1 cells assessed as viable cells at 2 uM measured after 24 hrs by Annexin V-FITC/ Propidium iodide staining based flow cytometry (reference value: 88.1%)", "assay_type": "functional", "settings": "read-out: Activity"}, "[3]": {"test": "Drug concentration in tumor of NCG mouse xenografted with human TMD8 cells at 30 mg/kg/day, ip measured after 13 days", "assay_type": "ADME, organism-based, Neoplasm", "settings": "time 13 day, read-out: Drug uptake", "outline": "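TMD8 cells (5 × 10⁶) were implanted subcutaneously into the right flank of 6-week-old female NCG mice. At day 10, when tumors were palpable, mice were randomized into groups of eight. Dosing was ip at 30 mg/kg for 13 consecutive days; controls received HPBCD (20% PEG 400) ip. TGI was based on mean tumor weight of treated versus control groups. Intratumoral drug level was measured after 13 days of dosing.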"}, "[4]": {"test": "Induction of apoptosis in human HBL1 cells assessed as viable cells at 10 uM measured after 24 hrs by Annexin V-FITC/ Propidium iodide staining based flow cytometry (reference value: 88.1%)", "assay_type": "functional", "settings": "read-out: Activity"}, "[5]": {"test": "Induction of apoptosis in human HBL1 cells assessed as early apoptotic cells at 10 uM measured after 24 hrs by Annexin V-FITC/ Propidium iodide staining based flow cytometry (reference value: 4.85%)", "assay_type": "functional"}, "TMD8 [6]": {"system": "TMD8", "test": "Induction of apoptosis in human TMD8 cells assessed as viable cells at 2 uM measured after 24 hrs by Annexin V-FITC/ Propidium iodide staining based flow cytometry (reference value: 90.8%)", "assay_type": "functional", "settings": "read-out: Activity"}, "[7]": {"test": "Induction of apoptosis in human HBL1 cells assessed as dead cells at 5 uM measured after 24 hrs by Annexin V-FITC/ Propidium iodide staining based flow cytometry (reference value: 2.32%)", "assay_type": "functional"}, "TMD8 [8]": {"system": "TMD8", "test": "Induction of apoptosis in human TMD8 cells assessed as viable cells at 10 uM measured after 24 hrs by Annexin V-FITC/ Propidium iodide staining based flow cytometry (reference value: 90.8%)", "assay_type": "functional", "settings": "read-out: Activity"}, "TMD8 [9]": {"system": "TMD8", "test": "Induction of apoptosis in human TMD8 cells assessed as early apoptotic cells at 5 uM measured after 24 hrs by Annexin V-FITC/ Propidium iodide staining based flow cytometry (reference value: 6.97%)", "assay_type": "functional"}, "TMD8 [10]": {"system": "TMD8", "test": "Induction of apoptosis in human TMD8 cells assessed as early apoptotic cells at 10 uM measured after 24 hrs by Annexin V-FITC/ Propidium iodide staining based flow cytometry (reference value: 6.97%)", "assay_type": "functional"}, "TMD8 [11]": {"system": "TMD8", "test": "Induction of apoptosis in human TMD8 cells assessed as late apoptotic cells at 2 uM measured after 24 hrs by Annexin V-FITC/ Propidium iodide staining based flow cytometry (reference value: 2.19%)", "assay_type": "functional"}, "TMD8 [12]": {"system": "TMD8", "test": "Induction of apoptosis in human TMD8 cells assessed as dead cells at 2 uM measured after 24 hrs by Annexin V-FITC/ Propidium iodide staining based flow cytometry (reference value: 0%)", "assay_type": "functional"}, "OCI-Ly1 [13]": {"system": "OCI-Ly1", "test": "Induction of apoptosis in human OCI-Ly1 cells assessed as viable cells at 2 uM measured after 24 hrs by Annexin V-FITC/ Propidium iodide staining based flow cytometry (reference value: 97.8%)", "assay_type": "functional", "settings": "read-out: Activity"}, "OCI-Ly1 [14]": {"system": "OCI-Ly1", "test": "Induction of apoptosis in human OCI-Ly1 cells assessed as viable cells at 5 uM measured after 24 hrs by Annexin V-FITC/ Propidium iodide staining based flow cytometry (reference value: 97.8%)", "assay_type": "functional", "settings": "read-out: Activity"}, "OCI-Ly1 [15]": {"system": "OCI-Ly1", "test": "Induction of apoptosis in human OCI-Ly1 cells assessed as early apoptotic cells at 10 uM measured after 24 hrs by Annexin V-FITC/ Propidium iodide staining based flow cytometry (reference value: 1.29%)", "assay_type": "functional"}, "OCI-Ly1 [16]": {"system": "OCI-Ly1", "test": "Induction of apoptosis in human OCI-Ly1 cells assessed as late apoptotic cells at 2 uM measured after 24 hrs by Annexin V-FITC/ Propidium iodide staining based flow cytometry (reference value: 0.548%)", "assay_type": "functional"}, "OCI-Ly1 [17]": {"system": "OCI-Ly1", "test": "Induction of apoptosis in human OCI-Ly1 cells assessed as late apoptotic cells at 5 uM measured after 24 hrs by Annexin V-FITC/ Propidium iodide staining based flow cytometry (reference value: 0.548%)", "assay_type": "functional"}, "OCI-Ly1 [18]": {"system": "OCI-Ly1", "test": "Induction of apoptosis in human OCI-Ly1 cells assessed as dead cells at 10 uM measured after 24 hrs by Annexin V-FITC/ Propidium iodide staining based flow cytometry (reference value: 0.365%)", "assay_type": "functional"}, "TMD8 [19]": {"system": "TMD8", "test": "Induction of apoptosis in human TMD8 cells assessed as increase in cleaved PARP level measured after 12 hrs by Western blot analysis", "assay_type": "functional, cell-based", "outline": "(§2)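 HBL1, TMD8 or OCI-LY1 cells were exposed to DMSO or compound for 12 h. Cleaved PARP and caspase-3 were probed by western blot with HRP-conjugated secondary antibodies and chemiluminescent detection. Each lane held 20−75 μg total protein.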"}, "OCI-Ly1 [20]": {"system": "OCI-Ly1", "test": "Induction of apoptosis in human OCI-Ly1 cells assessed as increase in cleaved PARP level at 2 to 5 uM measured after 12 hrs by Western blot analysis", "assay_type": "functional, cell-based", "settings": "dose 2-5 µM", "outline": "as §2"}, "[21]": {"test": "Induction of apoptosis in human HBL1 cells assessed as late apoptosis at 10 uM measured after 24 hrs by Annexin V-FITC/ Propidium iodide staining based flow cytometry (reference value: 4.77%)", "assay_type": "functional"}, "[22]": {"test": "Tmax in CD-1 mouse at 1 mg/kg, ip by LC-MS/MS analysis", "assay_type": "ADME, organism-based", "settings": "in vivo", "outline": "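Male ICR (CD-1) mice (n = 9). Compound formulated in 5% DMSO + 5% Tween-80 in 90% saline and dosed 10 mg/kg po, 1 mg/kg ip or 1 mg/kg iv. Blood drawn from the jugular vein at set time points and held on ice. Plasma separated by centrifugation and stored at −80 °C before parameter derivation.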"}, "[23]": {"test": "Cmax in CD-1 mouse at 10 mg/kg, po by LC-MS/MS analysis", "assay_type": "ADME, organism-based", "set-up": "route oral, dose 10 mg/kg", "settings": "in vivo", "outline": "as §1"}, "[24]": {"test": "Cmax in CD-1 mouse at 1 mg/kg, ip by LC-MS/MS analysis", "assay_type": "ADME, organism-based", "set-up": "route intraperitoneal, dose 1 mg/kg", "settings": "in vivo", "outline": "as §1"}, "[25]": {"test": "AUC (0 to t) in CD-1 mouse at 1 mg/kg, ip by LC-MS/MS analysis", "assay_type": "ADME, organism-based", "set-up": "dose 1 mg/kg", "settings": "in vivo", "outline": "as §1"}, "TMD8 [26]": {"system": "TMD8", "test": "Antitumor activity against human TMD8 cells xenografted in NCG mouse assessed as tumor growth inhibition at 30 mg/kg/day, ip measured every 2 days for 13 days by caliper method relative to control", "assay_type": "functional", "settings": "312 h, time 13 day, read-out: TGI"}, "[27]": {"test": "Intraperitoneal bioavailability in CD-1 mouse at 1 mg/kg by LC-MS/MS analysis", "settings": "in vivo, ip"}, "[28]": {"test": "Toxicity in NCG mouse xenografted with human TMD8 cells assessed as emaciation at 30 mg/kg/day, ip measured for 13 days", "settings": "in vivo, 312 h"}, "[29]": {"test": "Toxicity in NCG mouse xenografted with human TMD8 cells assessed as body weight loss at 30 mg/kg/day, ip measured for 13 days", "settings": "in vivo, 312 h"}},
  "note": "Activity calls are given as the source filed them. The rule behind the calls is not given here.",
  "data": [
    {"compound": "COc1ccc(OC)c(NC(=O)c2sc(=S)n(-c3ccc(C(F)(F)F)cc3)c2NC(=O)CCl)c1", "values": [
      {"measurement": "clearance", "setting": "[1]", "value": 14.1, "unit": "mL/min/kg"},
      {"measurement": "viability at 2 µM", "setting": "[2]", "value": 85.8, "unit": "%"},
      {"measurement": "concentration at 312 h", "setting": "[3]", "value": 1130, "unit": "ng/g"},
      {"measurement": "viability at 10 µM", "setting": "[4]", "value": 6.11, "unit": "%"},
      {"measurement": "Activity", "setting": "[5]", "value": 57.8, "unit": "%"},
      {"measurement": "viability at 2 µM", "setting": "TMD8 [6]", "value": 89.4, "unit": "%"},
      {"measurement": "Activity", "setting": "[7]", "value": 1.8, "unit": "%"},
      {"measurement": "viability at 10 µM", "setting": "TMD8 [8]", "value": 3.65, "unit": "%"},
      {"measurement": "Activity", "setting": "TMD8 [9]", "value": 58.9, "unit": "%"},
      {"measurement": "Activity", "setting": "TMD8 [10]", "value": 53.1, "unit": "%"},
      {"measurement": "Activity", "setting": "TMD8 [11]", "value": 2.54, "unit": "%"},
      {"measurement": "Activity", "setting": "TMD8 [12]", "value": 0.048, "unit": "%"},
      {"measurement": "viability at 2 µM", "setting": "OCI-Ly1 [13]", "value": 97.4, "unit": "%"},
      {"measurement": "viability at 5 µM", "setting": "OCI-Ly1 [14]", "value": 97.4, "unit": "%"},
      {"measurement": "Activity", "setting": "OCI-Ly1 [15]", "value": 2.65, "unit": "%"},
      {"measurement": "Activity", "setting": "OCI-Ly1 [16]", "value": 0.688, "unit": "%"},
      {"measurement": "Activity", "setting": "OCI-Ly1 [17]", "value": 0.774, "unit": "%"},
      {"measurement": "Activity", "setting": "OCI-Ly1 [18]", "value": 0.337, "unit": "%"},
      {"measurement": "Activity", "setting": "TMD8 [19]", "value": "Dose-Dependent Effect"},
      {"measurement": "Activity", "setting": "OCI-Ly1 [20]", "value": "inactive"},
      {"measurement": "Activity", "setting": "[21]", "value": 35, "unit": "%"},
      {"measurement": "Tmax", "setting": "[22]", "value": 21, "unit": "min"},
      {"measurement": "Cmax", "setting": "[23]", "value": 1530, "unit": "ng/mL"},
      {"measurement": "Cmax", "setting": "[24]", "value": 336, "unit": "ng/mL"},
      {"measurement": "AUC(0-t)", "setting": "[25]", "value": 732, "unit": "ng·h/mL"},
      {"measurement": "inhibition in vivo at 30 mg/kg/day", "setting": "TMD8 [26]", "value": 31, "unit": "%"},
      {"measurement": "bioavailability", "setting": "[27]", "value": 72, "unit": "%"},
      {"measurement": "Activity", "setting": "[28]", "value": "Non-Toxic"},
      {"measurement": "Activity", "setting": "[29]", "value": "Non-Toxic"}
    ]}
  ]
}
